Experimental data pooled from the literature.
Each line is one published result; the experiments were not run side by side.

Structure (SMILES)	method	medium	time	pH	temperature	notes	solubility
CCN(CC)CCOc1ccc2c(=O)c3c([nH]c2c1)CCCC3	absorbance	aqueous buffer	90 min	pH 7.4	–	–	> 500 µM
COc1ccc(Cn2cc(CO[C@@H]3O[C@H]4[C@H](OC[C@H]4O)[C@H]3O)nn2)cc1	–	PBS	–	pH 7.4	–	–	198 µM
CC(C)N(c1ccc(C#N)cc1)c1ccc(NC(=O)CN(C)c2ccccc2N2CCCC2=O)cn1	–	PBS	–	pH 7.4	–	–	40 µM
O=c1c2ccc(Oc3ccc(OC(F)(F)F)cc3)cc2[nH]c2cc(F)c(Cl)cc12	absorbance	aqueous buffer	90 min	pH 7.4	–	–	< 3.12 µM
O=C(Nc1ccc(OC(F)(F)F)cc1)N[C@H]1CC[C@H](Oc2ccc(C(=O)O)cc2)CC1	–	simulated gastric fluid	1 h	pH 1	37 °C	acidic	0.0008 µg/mL
Cc1nc(Nc2ncnc3ccc(-c4cccc(N5CCOCC5)c4)cc23)oc1C	–	aqueous buffer	–	pH 7.4	25 °C	–	0.2 µM
Cc1ncsc1-c1ccc(CNC(=O)[C@@H]2C[C@@H](O)CN2C(=O)[C@@H](NC(=O)COCCOCCOCCNC(=O)C[C@@H]2N=C(c3ccc(Cl)cc3)c3c(sc(C)c3C)-n3c(C)nnc32)C(C)(C)C)cc1	HPLC	water	–	pH 6.9	–	–	45 µg/mL
Cc1ccccc1CN1C(=O)C2=C(CCN(Cc3ccccc3)C2)N2CCN=C12	shake flask	aqueous buffer	–	pH 1	–	–	62200 µg/mL
COc1ccc(Nc2cnnc3cc(-c4cnc(N5CCCN(C)CC5)nc4)ccc23)cc1Cl	–	aqueous buffer	–	pH 7.4	25 °C	–	1000 µM
CCOc1ccc(Nc2c3c(nc4ccccc24)CCC3)cc1	nephelometry	aqueous buffer	30 min	pH 6.5	–	–	12.5 to 25 µg/mL
O=C(O)c1cc(-c2ccc(-n3ccnn3)cc2)cc(-n2cc(-c3ccc(C(F)(F)F)cc3)nn2)c1	–	aqueous buffer	–	pH 4	–	–	0.74 µg/mL
CN1CCN(c2cccc(-c3ccc4ncnc(Nc5ccc([N+](=O)[O-])c(C(F)(F)F)c5)c4c3)c2)CC1	–	aqueous buffer	–	pH 7.4	25 °C	–	2 µM
CCCN(CCC)CCCOc1ccc2c(=O)c3c([nH]c2c1)CCCC3	absorbance	aqueous buffer	90 min	pH 7.4	–	–	> 500 µM
c1cc(-c2ccc3ncnc(Nc4ncco4)c3c2)nc(N2CCOCC2)n1	–	aqueous buffer	–	pH 7.4	25 °C	–	3 µM
CNS(=O)(=O)c1ccc(Nc2ncc(C(F)(F)F)c([C@H]3CC[C@@](C)(O)CC3)n2)c(C)c1	–	PBS	2 h	pH 7.4	–	–	11 µM
CC(C)(C)OC(=O)N1CCC(Oc2ccc3c(=O)c4c(Cl)cc(F)cc4[nH]c3c2)CC1	absorbance	aqueous buffer	90 min	pH 7.4	–	–	< 3.12 µM
Cc1ccc(Nc2cnnc3ccc(-c4ccc(N5CCN(C)CC5)cc4)cc23)cn1	–	aqueous buffer	–	pH 7.4	25 °C	–	60 µM
CCOC(=O)C1=C(CN2CCC[C@@H]2C(=O)Nc2ccc(B(O)O)cc2)NC(c2nccs2)=N[C@H]1c1ccc(F)cc1Br	HPLC	aqueous buffer	–	pH 7	–	–	2.57 µg/mL
COc1ccc(Oc2ccc3c(=O)c4c(F)cc(Cl)cc4[nH]c3c2)cc1	absorbance	aqueous buffer	90 min	pH 7.4	–	–	< 3.12 µM
c1coc(Nc2ncnc3ccc(-c4cncc(N5CCOCC5)n4)cc23)n1	–	aqueous buffer	–	pH 7.4	25 °C	–	19 µM
COc1cnccc1Cn1nc(-c2ccc(CO)o2)c2ccccc21	–	aqueous buffer	6 h	pH 7.4	–	–	> 33 µg/mL
COc1cc(NC(=O)Cn2ccc3cc(F)c(-c4cnn(C)c4)cc32)cc(OC)c1OC	–	PBS	–	pH 7.4	–	–	< 2.7 µM

Structure (SMILES)	method	medium	time	pH	temperature	notes	solubility
Cc1ccc(Oc2ccc(NC(=O)CNc3ccccc3N3CCCC3=O)cc2)cc1	–	PBS	–	pH 7.4	–	–	9.1 µM
CC(C)(C(=O)O)[C@H](NC(=O)Cc1cccc(I)c1)c1ccc2oc(=O)[nH]c2c1	–	aqueous buffer	–	pH 6.8	–	–	> 700 µM
Cc1ccc(N(c2ccc(NC(=O)CN(C)c3ccccc3N3CCCC3=O)cn2)C(C)C)cc1	–	PBS	–	pH 7.4	–	–	24 µM
FC(F)(F)c1cc(Nc2ncnc3ccc(-c4cccc(N5CCOCC5)c4)cc23)ccc1Cl	–	aqueous buffer	–	pH 7.4	25 °C	–	< 0.7 µM
CCOC(=O)C1=C(CN2CCOCC2)NC(c2nccs2)=NC1c1ccc(F)cc1Br (centres unmarked)	HPLC	aqueous buffer	–	pH 7	–	–	< 1 µg/mL
Cc1nsc(-c2nnc3n2CCN(C(=O)c2ccc(F)cc2)[C@@H]3C)n1	–	aqueous buffer	–	pH 7.4	–	–	350 µg/mL
OCc1ccc(-c2nn(Cc3ccccc3)c3cccnc23)o1	–	aqueous buffer	6 h	pH 7.4	–	–	> 45 µg/mL
CN1CCN(c2cccc(-c3ccc4ncnc(Nc5ccc(Cl)c(Cl)c5)c4c3)c2)CC1	–	aqueous buffer	–	pH 7.4	25 °C	–	< 1.7 µM
Cc1cc(-c2ccnc3[nH]cc(F)c23)cc(F)c1[C@@]1(O)[C@H](C)CN(C2CCS(=O)(=O)CC2)C[C@@H]1C	–	aqueous buffer	–	–	–	–	> 50 µg/mL
OCc1ccc(-c2nn(Cc3ccccc3)c3ccncc23)o1	–	aqueous buffer	6 h	pH 7.4	–	–	> 45 µg/mL
Cc1c(Cl)cccc1-c1ccc2c(c1)N(Cc1noc(C3CCC3)n1)C(=O)CO2	–	PBS	8 h	pH 7.4	–	–	100 µM
CNS(=O)(=O)c1ccc(Nc2ncc(C(F)(F)F)c(N3CCC[C@](C)(O)C3)n2)c(C)c1	–	FaSSIF	2 h	–	–	–	194 µM
Cc1ccc(N(c2ccc(NC(=O)CN(C)c3ccccc3N3CCCC3=O)cc2)C(C)C)cc1	–	PBS	–	pH 7.4	–	–	< 2.5 µM
c1ccc(Oc2ccc(Nc3c4c(nc5ccccc35)CCC4)cc2)cc1	nephelometry	aqueous buffer	30 min	pH 6.5	–	–	1.6 to 3.1 µg/mL
NCc1ccc(-c2nn(Cc3ccncc3)c3ccccc23)o1	–	aqueous buffer	6 h	pH 7.4	–	–	> 30 µg/mL
CNS(=O)(=O)c1ccc(Nc2ncc3cc(Cl)c(=O)n(C4CCCC4)c3n2)c(C)c1	–	FaSSIF	2 h	–	–	–	15 µM
OCc1ccc(-c2nn(Cc3ccncc3)c3cccnc23)o1	–	aqueous buffer	6 h	pH 7.4	–	–	> 30 µg/mL
O=C(O)Cc1ccccc1Nc1c(Cl)cccc1Cl	–	FeSSIF	–	–	–	–	303 µM
OCc1ccc(-c2nn(Cc3ccccc3)c3ncccc23)o1	–	aqueous buffer	6 h	pH 7.4	–	–	> 45 µg/mL
CN1CCN(c2cccc(-c3ccc4ncnc(Nc5ncco5)c4c3)c2)CC1	–	aqueous buffer	–	pH 7.4	25 °C	–	520 µM
Cc1ccc(Oc2ccc(NC(=O)CNc3ccccc3-n3cncn3)cc2)cc1	–	PBS	–	pH 7.4	–	–	15 µM
COc1ncccc1Cn1nc(-c2ccc(CO)o2)c2ccccc21	–	aqueous buffer	6 h	pH 7.4	–	–	> 33 µg/mL
